Fewer inactive variants are shown than the library holds.

Yeast fitness data for 167 variants are collected here from the RNAGym collection of RNA variant scans (doi:10.1126/science.aae0568).

B1: tRNA (parent)
chain: GUUCCGUUGGCGUAAUGGUAACGCGUCUCCCUCCUAAGGAGAAGACUGCGGGUUCGAGUCCCGUACGGAACG

The variants in the data set derive from B1. Briefly: yeast fitness relative to wild type (ratio to wild type); higher = fitter; tRNA-Arg(CCU), competitive growth, 37 C, YPD. An outline of the steps:
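The tRNA-Arg(CCU) gene variants were made by chemical synthesis with a 3% per-site mutation rate at 69 sites and inserted at the native genomic locus of Saccharomyces cerevisiae. After pooling, the strains were competed in YPD at 37°C for 24 hours in six parallel replicates. Gene amplicons from the start population and each end population were read by 100-nucleotide paired-end sequencing, and Darwinian fitness relative to wild type was taken from genotype frequency changes. Genotypes needed ≥ 100 starting reads, and estimates < 0.5 were set to 0.5.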
On to G10A A15G A42C, for which the yeast fitness was not above 0.5. Regarding G9C C22G C62U C66A, the yeast fitness was not above 0.5. Consider G9C C24U C30G G52A C61U, for which the yeast fitness was not above 0.5.

As for G9C U16C G51C, the yeast fitness was not above 0.5. In the case of G9C C33A A70C, the yeast fitness turned out to be 0.826. Then G9C U28A A40C U47C G52A, with not above 0.5; and G9C C22G C62A, with not above 0.5. For G10A C24A A45C A57U, the yeast fitness came out at 0.63. As to G10A C30A G41C C60G A70U, the yeast fitness was 0.645. Consider G10A C11U A15G C30U C60G, for which the yeast fitness is not above 0.5. Then G9C C27G C29G A36C C61A, with not above 0.5. For the variant G10A C30U C46A, the yeast fitness stood at 0.695.

In the case of G9C U13C C55U A57C, the yeast fitness was not above 0.5. As for G10A A42C A43C, the yeast fitness turned out to be 0.612.

For G10A A36U A43G C66A, the yeast fitness was not above 0.5. For the variant G9C G23A A40C G41A C55G, the yeast fitness is not above 0.5. For G10A C33U A65C, the yeast fitness was not above 0.5. The result for G10A C22U A45G reads not above 0.5; that for G9C C27G G52C, 0.595. Take G9C C55U: the yeast fitness came to 0.635. For G9C C55A, the yeast fitness is 0.631. The result for G9C U19C G48A C49U reads 0.634; that for G10A C30A A43C A57U, not above 0.5. In the case of G9C C24G C30U, the yeast fitness is not above 0.5. Regarding G9C C22G C33A, the yeast fitness stood at 0.598. Take G9C G12C A14G A20C G67C: the yeast fitness is not above 0.5. As to G10A A20C C27G A40G, the yeast fitness was not above 0.5.

For G9U C27U C29A C31A, the yeast fitness was not above 0.5. The result for G10A C27G G63C reads not above 0.5; that for G10A A36G C60G, not above 0.5. Then G10A C27A A36U A37U G48C, with not above 0.5.

As for G9C U16C, the yeast fitness was determined as 0.731. Regarding G10A A21G C30U G50C, the yeast fitness amounted to 0.752. For the variant G9C G52U, the yeast fitness is 0.502. As for G9C C27G C29G A36C, the yeast fitness was not above 0.5. Regarding G9C U16C C30U U59A C60G, the yeast fitness is not above 0.5. Take G9C C30U A37G C55G: the yeast fitness is not above 0.5. On to G10A C30U U47A G67C, for which the yeast fitness is not above 0.5.

On to G10A C55A G68C, for which the yeast fitness is not above 0.5. Regarding G10A A20U U35C G48C, the yeast fitness was 0.723. As to G10A A20C C24U A57G C61U, the yeast fitness was not above 0.5.

With G9C C34G G51A A70G, the yeast fitness was not above 0.5.

As to G10A C24G C27U, the yeast fitness amounted to 0.547. Turning to G10A A21U A42G, the yeast fitness was not above 0.5. Take G10A C11A U16G A69G: the yeast fitness was found to be 0.538. Take G9C C29U C30A C46G: the yeast fitness was not above 0.5.

As for G10A C34G A40C C46G, the yeast fitness was not above 0.5. Then G10A A21U U53A, with 0.521. As for G9C U16G A70U, the yeast fitness was not above 0.5. Turning to G10A C24G A40G C46G, the yeast fitness was 0.556. For the variant G10A C33U G44C A45G, the yeast fitness was not above 0.5.

As to G10A A21C C24A A65C, the yeast fitness was found to be 0.521. Then G9C C31G U54A G67C A69U, with not above 0.5. For G10A A20G U26C G39A, the yeast fitness was not above 0.5. Then G10A C11G C60A G67U, with 0.512; and G9C U35A A43U, with not above 0.5. On to G10A C11U C22U A57U, for which the yeast fitness is not above 0.5.

As for G9C G38C G48C, the yeast fitness amounted to 0.582. As to G9C U28C G44C, the yeast fitness worked out at 0.619.

On to G10A A36G G48C, for which the yeast fitness stood at 0.691. G10A C29A C34G A43C C60G C66U: the yeast fitness is not above 0.5. Turning to G10A C22U G56C A69U, the yeast fitness is not above 0.5. In the case of G10A C55G, the yeast fitness amounted to 0.605.

In the case of G10A C55U, the yeast fitness came to 0.559. The result for G9C C27U reads 0.621; that for G9C U13C A69C, 0.564; that for G10A C29G U53A G56C C62G A69C, not above 0.5. On to G10A C31U G44C A69U, for which the yeast fitness is not above 0.5.

With G9U G50A, the yeast fitness amounted to 0.663. Take G9C G39C G41A A43U: the yeast fitness was not above 0.5.

Regarding G9C G41C, the yeast fitness came out at 0.575. Regarding G9C C11G C24U C31U U59G A70C, the yeast fitness was not above 0.5. Regarding G9C U13A G25A A40C A57C C61U G67A, the yeast fitness is not above 0.5. Consider G10A C27A, for which the yeast fitness is 0.801.

In the case of G9C C33U A40G U54G C62G, the yeast fitness is not above 0.5. Take G9C U26C C61A G67A: the yeast fitness was not above 0.5. The result for G9C G12A G48C C62A reads not above 0.5. As to G9C G12A A21C U26A G39C, the yeast fitness is 0.632. With G10A C33A U35C C60A, the yeast fitness is not above 0.5. G10A C11A U16G G38A A42U: the yeast fitness is not above 0.5. As to G9C C11U C24G C31U C34U C49U A69C, the yeast fitness was not above 0.5.

Turning to G9C C61G G63C, the yeast fitness is not above 0.5. Take G9C U26C: the yeast fitness worked out at 0.612. Take G9C U26G: the yeast fitness was 0.684. In the case of G10A C11U A43U C60U, the yeast fitness was not above 0.5. Then G9C U26C U54G, with not above 0.5; and G9C G10C A69G A70G, with not above 0.5; and G10A A15C G25A U47C C66U, with 0.558.

With G10A A37U A45G C46G C55A, the yeast fitness was not above 0.5. With G9C U13C C31G A57G, the yeast fitness is not above 0.5.

On to G9C U19A A20G C29U A37U C62U G67A A70C, for which the yeast fitness is not above 0.5. G9C C11A C33A C34A A37C A43G: the yeast fitness is not above 0.5. Then G9C C22G C61A G63A, with not above 0.5; and G10A C31A, with 0.637; and G10A C31U, with 0.662. Take G9C C27U U53A: the yeast fitness was found to be 0.548. In the case of G9C C46U A65U A69U, the yeast fitness was not above 0.5. On to G10A C29U C31U G48C U54A, for which the yeast fitness is not above 0.5. In the case of G10A C11A C60A, the yeast fitness was not above 0.5. With G10A A20U U35C G48C C60A A69C, the yeast fitness was not above 0.5. For G10A A37C A57C, the yeast fitness is not above 0.5. As for G9C C11G G12C U28C C61U, the yeast fitness was 0.747.

In the case of G10A C31U G38C G41A G63A G68C A69G, the yeast fitness is not above 0.5. G9C C66G: the yeast fitness worked out at 0.547. Take G10A A43U: the yeast fitness was 0.781. The result for G10A C11A C29A C66U reads not above 0.5; that for G10A A45U U53G, not above 0.5.

Take G10A C11G U28A C33U G38A C49U: the yeast fitness was not above 0.5. For G9C C30U A45G, the yeast fitness is not above 0.5. As to G9C C27A C30U C33G, the yeast fitness was not above 0.5. The result for G9C U53C C60A reads not above 0.5; that for G9C G12C A14G A20C, not above 0.5; that for G9C C27A U28G, not above 0.5. Take G10A C27A C34U A57G: the yeast fitness is not above 0.5. In the case of G10A A21U C31A G39C C62G G68A, the yeast fitness is not above 0.5. For the variant G10A, the yeast fitness turned out to be 0.705. With G9C G23A G50A, the yeast fitness is not above 0.5. Turning to G9C C30A U35C, the yeast fitness was not above 0.5. As for G9C C29G C31U C34G A42G, the yeast fitness was determined as 0.535. For G9C C49A, the yeast fitness was 0.596. Consider G10A A14C C34U A42G, for which the yeast fitness is 0.65. As for G10A A57C, the yeast fitness was 0.525. Then G10A A37U C61G C66G, with 0.623. The result for G9C G48A A69C reads 0.627; that for G9C C49U A65U, 0.52. G9C G68C: the yeast fitness was 0.777. The result for G10A A14G A36G reads not above 0.5. With G10A C11A G39C G44C G52C U53C C66G, the yeast fitness was not above 0.5. Then G10A C11U G58C A65U, with not above 0.5; and G10A A42G G50C, with not above 0.5. Regarding G10A C31U A65U, the yeast fitness stood at 0.566.

In the case of G10A A20U A70C, the yeast fitness was found to be 0.579.

Consider G10A A14U A43C A69C, for which the yeast fitness is not above 0.5.

For G10A C24A G44A A65U, the yeast fitness was not above 0.5. Consider G10A A21C C24A, for which the yeast fitness is not above 0.5. On to G10A C31U G38C G67A, for which the yeast fitness was not above 0.5. G10A A45U C61U: the yeast fitness amounted to 0.536. Regarding G10A C27G C55A C61A, the yeast fitness is not above 0.5. Consider G9C U28A C46U C60A A70C, for which the yeast fitness is not above 0.5.

With G9C C11U C31A A40C A43U A65G C66G, the yeast fitness was not above 0.5. The result for G10A C33U G56C C66A reads not above 0.5. Then G10A A14G C34G, with not above 0.5; and G10A A20U C27U U35C G48C C60A, with not above 0.5.

In the case of G9C G23A A36C, the yeast fitness came out at 0.777. Then G9C G12A C22U C24U G58A, with not above 0.5.

For the variant G9C U13G G38C A45G C62G, the yeast fitness was not above 0.5. On to G10A A20G G23A A37G A40C C66U, for which the yeast fitness is not above 0.5. On to G10A C30U C46A C66U, for which the yeast fitness is not above 0.5. The result for G10A C22U U47C reads not above 0.5. On to G9C C34G U47C C49U, for which the yeast fitness was not above 0.5. The result for G9C U16G C66G reads not above 0.5; that for G10A C27G G48C C62A, not above 0.5; that for G9C C30G C46U, 0.564.

With G10A C46G A65C, the yeast fitness came out at 0.597. Consider G9C C27U C33G A37G C66U, for which the yeast fitness is not above 0.5. The result for G9C C11G A20U C31U G38C reads not above 0.5; that for G10A C27U U28C C30A G48A G50A, 0.985; that for G10A C29G, 0.522. As to G10A C29A C55G A65G, the yeast fitness amounted to 0.649. With G10A A21G C29A, the yeast fitness worked out at 0.519.

As to G9C G10C U47A, the yeast fitness is not above 0.5.

On to G9C G10C, for which the yeast fitness was 0.68. The result for G10A A20C C29G reads 0.597; that for G10A C30U A43U C55A, not above 0.5; that for G9C G18C C49G G63A A65U, not above 0.5.

For G10A A45C G50C G51C C55U G68A A70C, the yeast fitness is not above 0.5. On to G9C G44C C61U, for which the yeast fitness came out at 0.584.
